Experimental data reported in ChEMBL document CHEMBL2401679, “Synthesis and on-target antibacterial activity of novel 3-elongated arylalkoxybenzamide derivatives as inhibitors of the bacterial cell division protein FtsZ” (2013).
≈ marks a conversion by molar mass, not a printed value. Calls of active or inactive are those of the source. No cut-off for these calls is given here.

Assays:
Streptococcus pyogenes = test: Antibacterial activity against penicillin-susceptible Streptococcus pyogenes after 24 hrs by broth microdilution method; type: functional
Method in brief: (§1)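 MIC by broth microdilution following the NCCLS standard method. Test strains were penicillin-susceptible: B. subtilis ATCC9372, S. aureus ATCC25923, S. pneumoniae ATCC49619 and Streptococcus pyogenes PS.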

Streptococcus pneumoniae = test: Antibacterial activity against penicillin-susceptible Streptococcus pneumoniae ATCC 49619 after 24 hrs by broth microdilution method; type: functional; conditions: ATCC 49619, 24 h; method in brief: as §1
Staphylococcus aureus [1] = test: Antibacterial activity against penicillin-resistant Staphylococcus aureus clinical isolate after 24 hrs by broth microdilution method; type: functional
Method in brief: (§2)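 MIC by standard broth microdilution following NCCLS recommendations. S. aureus ATCC29213 is a […] strain. The S. aureus PR strain is a penicillin-resistant clinical isolate that has not been characterized. The MIC was taken as the in vitro antibacterial activity value.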

Staphylococcus aureus [2] = test: Antibacterial activity against penicillin-susceptible Staphylococcus aureus ATCC 25923 after 24 hrs by broth microdilution method; type: functional; conditions: ATCC 25923, 24 h; method in brief: as §1
Staphylococcus aureus [3] = test: Antibacterial activity against […] Staphylococcus aureus ATCC 29213 after 24 hrs by broth microdilution method; type: functional; conditions: ATCC 29213, 24 h; method in brief: as §2
Bacillus subtilis [4] = test: Antibacterial activity against penicillin-susceptible Bacillus subtilis ATCC 9372 after 24 hrs by broth microdilution method; type: functional; conditions: ATCC 9372, 24 h; method in brief: as §1
Staphylococcus aureus [5] = test: Inhibition of cell division in penicillin-susceptible Staphylococcus aureus ATCC 25923 assessed as lowest concentration required to ballooning after 5 hrs by phase-contrast light microscopy analysis; type: functional
Method in brief: (§3)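 Cell morphology of B. subtilis ATCC9372 or S. aureus ATCC25923 was examined by phase-contrast light microscopy. The value recorded is the lowest compound concentration at which B. subtilis filamentation or S. aureus ballooning appeared. This is taken as on-target cell division inhibition.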

Bacillus subtilis [6] = test: Inhibition of cell division in penicillin-susceptible Bacillus subtilis ATCC 9372 assessed as lowest concentration required to filamentation after 5 hrs by phase-contrast light microscopy analysis; type: functional; method in brief: as §3
Staphylococcus aureus [7] = test: Inhibition of cell division in penicillin-susceptible Staphylococcus aureus ATCC 25923 at 2048 to 4096 ug/ml after 5 hrs by phase-contrast light microscopy analysis; type: functional, organism-based
Staphylococcus aureus [8] = test: Ratio of compound MIC to 3-MBA MIC for penicillin-resistant Staphylococcus aureus clinical isolate; type: functional
Staphylococcus aureus [9] = test: Ratio of compound MIC to 3-MBA MIC for penicillin-susceptible Staphylococcus aureus ATCC 25923; type: functional
Bacillus subtilis [10] = test: Ratio of compound MIC to 3-MBA MIC for penicillin-susceptible Bacillus subtilis ATCC 9372; type: functional
Bacillus subtilis [11] = test: Inhibition of cell division in penicillin-susceptible Bacillus subtilis ATCC 9372 at 2048 to 4096 ug/ml after 5 hrs by phase-contrast light microscopy analysis; type: functional, organism-based
Bacillus subtilis [12] = test: Ratio of compound to 3-MBA for inhibition of cell division in penicillin-susceptible Bacillus subtilis ATCC 9372; type: functional

Structure (SMILES)	MIC (Streptococcus pyogenes)	MIC (Streptococcus pneumoniae)	MIC (Staphylococcus aureus [1])	MIC (Staphylococcus aureus [2])	MIC (Staphylococcus aureus [3])	MIC (Bacillus subtilis [4])	INH (Staphylococcus aureus [5])	INH (Bacillus subtilis [6])	inhibition (Staphylococcus aureus [7])	Ratio (Staphylococcus aureus [8])	Ratio (Staphylococcus aureus [9])	Ratio (Bacillus subtilis [10])	inhibition (Bacillus subtilis [11])	Ratio (Bacillus subtilis [12])
NC(=O)c1cccc(OCCCCOc2ccccc2)c1	> 128 µg/mL	128 µg/mL (≈ 449 µM)	> 128 µg/mL	1020 µg/mL (≈ 3590 µM)	> 128 µg/mL	64 µg/mL (≈ 224 µM)	512 µg/mL	32 µg/mL	–	–	–	–	–	–
NC(=O)c1cccc(OCCCCCCl)c1	> 128 µg/mL	> 128 µg/mL	32 µg/mL (≈ 132 µM)	32 µg/mL (≈ 132 µM)	32 µg/mL (≈ 132 µM)	64 µg/mL (≈ 265 µM)	32 µg/mL	32 µg/mL	–	–	–	–	–	–
COc1cccc(C(N)=O)c1	> 128 µg/mL	> 128 µg/mL	4100 µg/mL (≈ 27100 µM)	2050 µg/mL (≈ 13500 µM)	2050 µg/mL (≈ 13500 µM)	4100 µg/mL (≈ 27100 µM)	–	512 µg/mL	inactive	–	–	–	–	–
NC(=O)c1cccc(OCCCSc2nc3ccccc3[nH]2)c1	> 128 µg/mL	> 128 µg/mL	> 128 µg/mL	1020 µg/mL (≈ 3130 µM)	> 128 µg/mL	16 µg/mL (≈ 48.9 µM)	512 µg/mL	4 µg/mL	–	–	–	–	–	–
NC(=O)c1cccc(OCCCCOc2ccc(Cl)cc2)c1	> 128 µg/mL	> 128 µg/mL	> 128 µg/mL	1020 µg/mL (≈ 3200 µM)	> 128 µg/mL	0.5 µg/mL (≈ 1.56 µM)	256 µg/mL	0.25 µg/mL	–	–	–	–	–	–
NC(=O)c1cccc(OCCCCSc2nc3ccccc3s2)c1	> 128 µg/mL	> 128 µg/mL	> 128 µg/mL	1020 µg/mL (≈ 2860 µM)	> 128 µg/mL	128 µg/mL (≈ 357 µM)	512 µg/mL	128 µg/mL	–	–	–	–	–	–
NC(=O)c1cccc(OCCSc2nc3ccccc3s2)c1	> 128 µg/mL	> 128 µg/mL	> 128 µg/mL	2050 µg/mL (≈ 6200 µM)	> 128 µg/mL	32 µg/mL (≈ 96.8 µM)	1024 µg/mL	16 µg/mL	–	–	–	–	–	–
NC(=O)c1cccc(OCCCOc2ccccc2)c1	> 128 µg/mL	> 128 µg/mL	> 128 µg/mL	1020 µg/mL (≈ 3770 µM)	> 128 µg/mL	32 µg/mL (≈ 118 µM)	1024 µg/mL	8 µg/mL	–	–	–	–	–	–
NC(=O)c1cccc(OCCCCCCBr)c1	> 128 µg/mL	> 128 µg/mL	64 µg/mL (≈ 213 µM)	64 µg/mL (≈ 213 µM)	64 µg/mL (≈ 213 µM)	32 µg/mL (≈ 107 µM)	64 µg/mL	16 µg/mL	–	–	–	–	–	–
NC(=O)c1cccc(OCCCn2cncn2)c1	> 128 µg/mL	> 128 µg/mL	> 128 µg/mL	2050 µg/mL (≈ 8320 µM)	> 128 µg/mL	32 µg/mL (≈ 130 µM)	1024 µg/mL	16 µg/mL	–	–	–	–	–	–
NC(=O)c1cccc(OCCCCBr)c1	> 128 µg/mL	> 128 µg/mL	8 µg/mL (≈ 29.4 µM)	8 µg/mL (≈ 29.4 µM)	8 µg/mL (≈ 29.4 µM)	16 µg/mL (≈ 58.8 µM)	8 µg/mL	8 µg/mL	–	512	256	256	–	–
NC(=O)c1cccc(O)c1	> 128 µg/mL	> 128 µg/mL	4100 µg/mL (≈ 29900 µM)	4100 µg/mL (≈ 29900 µM)	4100 µg/mL (≈ 29900 µM)	512 µg/mL (≈ 3730 µM)	4096 µg/mL	4096 µg/mL	–	–	–	–	–	–
Cc1nc2ccccc2n1CCCCOc1cccc(C(N)=O)c1	> 128 µg/mL	> 128 µg/mL	> 128 µg/mL	1020 µg/mL (≈ 3170 µM)	> 128 µg/mL	1020 µg/mL (≈ 3170 µM)	–	–	inactive	–	–	–	inactive	–
NC(=O)c1cccc(OCCBr)c1	> 128 µg/mL	> 128 µg/mL	128 µg/mL (≈ 524 µM)	64 µg/mL (≈ 262 µM)	128 µg/mL (≈ 524 µM)	128 µg/mL (≈ 524 µM)	16 µg/mL	64 µg/mL	–	–	–	–	–	–
NC(=O)c1cccc(OCCCSc2nc3ccccc3s2)c1	> 128 µg/mL	> 128 µg/mL	> 128 µg/mL	512 µg/mL (≈ 1490 µM)	> 128 µg/mL	512 µg/mL (≈ 1490 µM)	256 µg/mL	512 µg/mL	–	–	–	–	–	–
NC(=O)c1cccc(OCCCCn2ccnc2)c1	> 128 µg/mL	> 128 µg/mL	> 128 µg/mL	256 µg/mL (≈ 987 µM)	> 128 µg/mL	128 µg/mL (≈ 494 µM)	128 µg/mL	128 µg/mL	–	–	–	–	–	–
NC(=O)c1cccc(OCCCCl)c1	> 128 µg/mL	> 128 µg/mL	64 µg/mL (≈ 300 µM)	64 µg/mL (≈ 300 µM)	64 µg/mL (≈ 300 µM)	128 µg/mL (≈ 599 µM)	64 µg/mL	64 µg/mL	–	–	–	–	–	–
NC(=O)c1cccc(OCCCBr)c1	> 128 µg/mL	> 128 µg/mL	128 µg/mL (≈ 496 µM)	64 µg/mL (≈ 248 µM)	64 µg/mL (≈ 248 µM)	128 µg/mL (≈ 496 µM)	32 µg/mL	128 µg/mL	–	–	–	–	–	–
NC(=O)c1cccc(OCCCOc2ccc(Cl)cc2)c1	> 128 µg/mL	> 128 µg/mL	> 128 µg/mL	1020 µg/mL (≈ 3350 µM)	> 128 µg/mL	16 µg/mL (≈ 52.3 µM)	512 µg/mL	4 µg/mL	–	–	–	–	–	–
NC(=O)c1cccc(OCCCCCBr)c1	> 128 µg/mL	> 128 µg/mL	32 µg/mL (≈ 112 µM)	32 µg/mL (≈ 112 µM)	16 µg/mL (≈ 55.9 µM)	64 µg/mL (≈ 224 µM)	64 µg/mL	32 µg/mL	–	–	–	–	–	–
NC(=O)c1cccc(OCCCCCl)c1	> 128 µg/mL	> 128 µg/mL	8 µg/mL (≈ 35.1 µM)	8 µg/mL (≈ 35.1 µM)	8 µg/mL (≈ 35.1 µM)	32 µg/mL (≈ 141 µM)	32 µg/mL	16 µg/mL	–	512	256	–	–	–
CCCOCCCCCOc1cccc(C(N)=O)c1	> 128 µg/mL	> 128 µg/mL	32 µg/mL (≈ 121 µM)	16 µg/mL (≈ 60.3 µM)	32 µg/mL (≈ 121 µM)	32 µg/mL (≈ 121 µM)	32 µg/mL	8 µg/mL	–	–	–	–	–	–
CCCCOCCCCCOc1cccc(C(N)=O)c1	> 128 µg/mL	> 128 µg/mL	8 µg/mL (≈ 28.6 µM)	8 µg/mL (≈ 28.6 µM)	4 µg/mL (≈ 14.3 µM)	8 µg/mL (≈ 28.6 µM)	16 µg/mL	8 µg/mL	–	–	256	512	–	–
NC(=O)c1cccc(OCCCOc2ccc([N+](=O)[O-])cc2)c1	> 128 µg/mL	> 128 µg/mL	> 128 µg/mL	1020 µg/mL (≈ 3240 µM)	> 128 µg/mL	4 µg/mL (≈ 12.6 µM)	512 µg/mL	4 µg/mL	–	–	–	–	–	–
COc1ccc(OCCCOc2cccc(C(N)=O)c2)cc1	> 128 µg/mL	> 128 µg/mL	> 128 µg/mL	1020 µg/mL (≈ 3400 µM)	> 128 µg/mL	1020 µg/mL (≈ 3400 µM)	512 µg/mL	1024 µg/mL	–	–	–	–	–	–
NC(=O)c1cccc(OCCCCOc2ccc([N+](=O)[O-])cc2)c1	> 128 µg/mL	> 128 µg/mL	> 128 µg/mL	1020 µg/mL (≈ 3100 µM)	> 128 µg/mL	32 µg/mL (≈ 96.9 µM)	512 µg/mL	32 µg/mL	–	–	–	–	–	–
NC(=O)c1cccc(OCCCCCCCl)c1	> 128 µg/mL	> 128 µg/mL	32 µg/mL (≈ 125 µM)	32 µg/mL (≈ 125 µM)	64 µg/mL (≈ 250 µM)	16 µg/mL (≈ 62.6 µM)	32 µg/mL	4 µg/mL	–	–	–	256	–	128
COc1ccc(OCCCCOc2cccc(C(N)=O)c2)cc1	> 128 µg/mL	> 128 µg/mL	> 128 µg/mL	4100 µg/mL (≈ 13000 µM)	> 128 µg/mL	1020 µg/mL (≈ 3250 µM)	–	32 µg/mL	inactive	–	–	–	–	–
NC(=O)c1cccc(OCCCCn2cncn2)c1	> 128 µg/mL	> 128 µg/mL	> 128 µg/mL	1020 µg/mL (≈ 3930 µM)	> 128 µg/mL	1020 µg/mL (≈ 3930 µM)	1024 µg/mL	–	–	–	–	–	inactive	–
CCOCCCCCOc1cccc(C(N)=O)c1	> 128 µg/mL	> 128 µg/mL	64 µg/mL (≈ 255 µM)	64 µg/mL (≈ 255 µM)	64 µg/mL (≈ 255 µM)	64 µg/mL (≈ 255 µM)	128 µg/mL	64 µg/mL	–	–	–	–	–	–
